# Variants at the floor of the assay were thinned out.
# B1: tRNA (parent)
# chain: GUUCCGUUGGCGUAAUGGUAACGCGUCUCCCUCCUAAGGAGAAGACUGCGGGUUCGAGUCCCGUACGGAACG
# Variants of: B1
# Assay: yeast fitness relative to wild type (ratio to wild type); higher = fitter; tRNA-Arg(CCU), competitive growth, 37 C, YPD
# Outline: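 Variants of the tRNA-Arg(CCU) gene, chemically synthesised with a 3% per-site mutation rate at 69 sites, were placed at the native genomic locus in Saccharomyces cerevisiae. The pooled strains were competed in YPD at 37°C for 24 hours in six parallel replicates. Gene amplicons from the start population and from each end population were read by 100-nucleotide paired-end sequencing. Darwinian fitness relative to wild type came from changes in genotype frequencies; genotypes needed ≥ 100 starting reads, and estimates < 0.5 were set to 0.5.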
row,Variant,yeast fitness
1,G50C G51A C55U,0.549
2,C49U G56U,0.677
3,C49U G56C,0.58
4,C49U G56A,1.03
5,G52A C61A A69U,≤ 0.5
6,G51U,0.843
7,G51C,0.612
8,G51A,0.917
9,C49U G56C A70C,≤ 0.5
10,G52A U54C,0.589
11,C49G G56A A65C,0.543
12,G52C G63A A69G,≤ 0.5
13,G50C U64C,0.967
14,U53G G58C,0.716
15,G50C A57U,0.63
16,U53C C60U,0.638
17,C49G U54A G68U A69U,0.566
18,G51A C55U G58A,0.606
19,G52A G68U,0.653
20,G52A G68C,0.744
21,G52A U64C,0.789
22,C49U U59A C61A,≤ 0.5
23,C49G U54G A69U,≤ 0.5
24,G51C G67A,0.572

row,Variant,yeast fitness
1,G51C G67U,0.504
2,G51A C55U,0.633
3,G52A G58A,0.69
4,G51A G52C C61U,0.536
5,C49U C62G G68C,0.536
6,G51A A57G,0.819
7,C49U A70U,1
8,C49G C66G G67C,0.569
9,G51C C55G C62A,≤ 0.5
10,C49U G67A A69U,≤ 0.5
11,G50A A65U,0.703
12,C49U U59A,0.852
13,C49U U59G,0.904
14,C49G U53A,0.627
15,G50C U54C A57G,≤ 0.5
16,G52A U59A A69C,0.571
17,U53A A65G,0.571
18,U53A A65U,0.601
19,G52C G56A C62U,0.653
20,U54A A65U C66U,≤ 0.5
21,G50C A65C,0.602
22,U53A G56C C60A A70G,0.58
23,G52C A65C,0.907
24,G52C A65G,0.613

row,Variant,yeast fitness
1,G52C A65U,0.614
2,U53A A57G,0.556
3,G52A C62U G63A,≤ 0.5
4,G51C A57G,0.52
5,G51C A57C,0.551
6,G51C A57U,0.691
7,G52A U59A,0.666
8,G50C G58A C66U,0.538
9,G51C U54A A57C,0.859
10,G51A C62G C66U,≤ 0.5
11,G51A U59A C61U G67A,≤ 0.5
12,C49U A69C,1.01
13,U54A A69C,0.658
14,C49U A65U A70U,0.657
15,G50C G63A,0.773
16,G50U A69U,1.02
17,G52A U53A C66U,≤ 0.5
18,C49U G51C G68A,≤ 0.5
19,G50C U59C,0.721
20,G50C G58C,0.722
21,C49U G58C,1
22,G51A U59A G67C,≤ 0.5
23,G50U C61A,≤ 0.5
24,G50C G52C,0.562

row,Variant,yeast fitness
1,G51C C55U,≤ 0.5
2,G52C A69C,0.687
3,U53A C55A,0.756
4,U53C A65U C66U,≤ 0.5
5,G51A G68C,0.671
6,U53C A65C,0.878
7,U53C A65U,0.788
8,C49G G50A A57C,≤ 0.5
9,G51A A57C C66U,0.59
10,G50C U53C C55U,0.528
11,G51U U53A,0.657
12,G51C U54C A57G,≤ 0.5
13,G50A G52U G67C,≤ 0.5
14,G50C A57U C61A,≤ 0.5
15,U53G C66A,≤ 0.5
16,C49U U54C C66G,≤ 0.5
17,G51A G52A,0.571
18,U53A G63A,0.618
19,G52A A69U,0.853
20,G51C A69U,0.624
21,G52A U59A A69C A70C,0.609
22,G50A G67C,0.743
23,G50A G67A,0.818
24,G51A C61U C66G,≤ 0.5

row,Variant,yeast fitness
1,G52C C55G,0.843
2,G52C C55A,≤ 0.5
3,U53A C66A,≤ 0.5
4,G51U C61U,0.747
5,G50C C61U C62U A69U,≤ 0.5
6,G51A A57G A65G C66U,≤ 0.5
7,C49G G56C A70U,0.55
8,U53C A57C C66U,≤ 0.5
9,G51C A70U,0.662
10,U53C A57G C66U,≤ 0.5
11,G51C A65C,0.71
12,G51C A65U,0.597
13,C49G G50A U59G,≤ 0.5
14,G52A A65U,0.631
15,G52A A65G,0.86
16,G51C G52C U59A,0.614
17,G52A A57G G58A A70U,≤ 0.5
18,G51U A57G,0.642
19,G52C A70U,0.804
20,G51C G56A C62G C66A A70G,≤ 0.5
21,U53C U59A,0.731
22,C49G C66U,0.781
23,C49G C66G,0.647
24,G50A U59C,0.863

row,Variant,yeast fitness
1,G50A U59G,0.846
2,U53A G67C,0.664
3,U53A C61G,≤ 0.5
4,U53A C61A,0.509
5,C49G G50C,0.613
6,C49G G50A,0.667
7,G50C G58U G68U A69G,0.508
8,G52C A69U A70U,≤ 0.5
9,U53C C61G G67A A69C,0.552
10,G51C U54C C66U,≤ 0.5
11,G50A C55A C66A,0.543
12,C49U C62U,0.869
13,C49U C62A,0.787
14,C49U G52C,0.547
15,G51C C62U A70U,≤ 0.5
16,G50A A69U,1
17,C49U U53A C66U A70U,≤ 0.5
18,C49U G68C A69U,0.569
19,G50A G56C,0.635
20,G50A G56A,1.04
21,G51C C61G,1.04
22,G50A U54A,0.705
23,C49U C55A C62U,0.699
24,G52A A57U C61G,≤ 0.5

row,Variant,yeast fitness
1,G52C C60A,0.641
2,G52C C60U,0.533
3,C49U G68C,0.801
4,G50A C60G U64G,0.521
5,G50U C62U A69C,0.661
6,C49G U54A,0.637
7,C49G U54G,0.625
8,G50A C62A G68A,≤ 0.5
9,G52A A57C,0.789
10,G52A A57U,0.516
11,U54A A65C,0.724
12,C49G G56A,0.838
13,C49G G63A,0.86
14,C49G G63C,0.967
15,U53A G68A,0.574
16,G52A G56C A65U,≤ 0.5
17,G52A A57C A70G,0.524
18,G52C C62A,0.596
19,G52C C62G,0.646
20,G50A G56A A69C,0.706
21,G51A U59A C62G,≤ 0.5
22,G51A A69U A70G,0.543
23,G50A G56A C62G A70U,≤ 0.5

# From the RNAGym collection of RNA variant scans (doi:10.1126/science.aae0568)
